# Results taken from article PMC6726563 (Structure (London, England : 1993), 2019).
# Legend:
# [1] = target: native integrins expressed on U87MG (human (endogenous in U87MG)); experiment: flow cytometry on cells
# [2] = target: recombinant integrin αVβ3 stably expressed on K562 cells (UniProt P06756); experiment: flow cytometry on cells
# Human αVβ3 ectodomain = experiment: Crystal structure of knottin bound to αVβ3 ectodomain; conditions: Mn2+
# How it was run: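 Human αVβ3 ectodomain was expressed in insect cells and crystallized at 4 °C by hanging-drop vapor diffusion. Test compound (5 mM) was soaked into the crystals in well solution with 1 mM Mn2+ for 2–3 weeks. Crystals were harvested in 12% PEG 3500, 100 mM sodium acetate pH 4.5, 800 mM NaCl, 2 mM Mn2+ and 5 mM test compound. They were cryoprotected stepwise to 24% glycerol and flash frozen. Phases came from molecular replacement.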
# integrins αVβ3 and α5β1 = experiment: Integrin selectivity of knottins; format: binding
# αVβ3 [3] = conditions: ref Kimura et al., 2009a; cited from earlier work
# [4] = target: αVβ3** double mutant (β3-M180A and β3-R214G) transiently expressed on HEK293T cells (UniProt P06756); experiment: flow cytometry on cells
# [5] = test system: patients with glioblastoma; conditions: ref Mason, 2015, cited from earlier work
# αVβ3 [6] = conditions: ref Van Agthoven et al., 2014; Xiong et al., 2002; cited from earlier work
# αVβ3 [7] = conditions: ref Reynolds et al., 2009; cited from earlier work
# [8] = target: native integrin α5β1 on K562 cells (human (endogenous in K562)) (UniProt P08648); experiment: flow cytometry on cells
# α5β1 = conditions: ref Kimura et al., 2009a; cited from earlier work
# Sequence of UniProt P08648 (P08648 42-1049, chain 1 of 2): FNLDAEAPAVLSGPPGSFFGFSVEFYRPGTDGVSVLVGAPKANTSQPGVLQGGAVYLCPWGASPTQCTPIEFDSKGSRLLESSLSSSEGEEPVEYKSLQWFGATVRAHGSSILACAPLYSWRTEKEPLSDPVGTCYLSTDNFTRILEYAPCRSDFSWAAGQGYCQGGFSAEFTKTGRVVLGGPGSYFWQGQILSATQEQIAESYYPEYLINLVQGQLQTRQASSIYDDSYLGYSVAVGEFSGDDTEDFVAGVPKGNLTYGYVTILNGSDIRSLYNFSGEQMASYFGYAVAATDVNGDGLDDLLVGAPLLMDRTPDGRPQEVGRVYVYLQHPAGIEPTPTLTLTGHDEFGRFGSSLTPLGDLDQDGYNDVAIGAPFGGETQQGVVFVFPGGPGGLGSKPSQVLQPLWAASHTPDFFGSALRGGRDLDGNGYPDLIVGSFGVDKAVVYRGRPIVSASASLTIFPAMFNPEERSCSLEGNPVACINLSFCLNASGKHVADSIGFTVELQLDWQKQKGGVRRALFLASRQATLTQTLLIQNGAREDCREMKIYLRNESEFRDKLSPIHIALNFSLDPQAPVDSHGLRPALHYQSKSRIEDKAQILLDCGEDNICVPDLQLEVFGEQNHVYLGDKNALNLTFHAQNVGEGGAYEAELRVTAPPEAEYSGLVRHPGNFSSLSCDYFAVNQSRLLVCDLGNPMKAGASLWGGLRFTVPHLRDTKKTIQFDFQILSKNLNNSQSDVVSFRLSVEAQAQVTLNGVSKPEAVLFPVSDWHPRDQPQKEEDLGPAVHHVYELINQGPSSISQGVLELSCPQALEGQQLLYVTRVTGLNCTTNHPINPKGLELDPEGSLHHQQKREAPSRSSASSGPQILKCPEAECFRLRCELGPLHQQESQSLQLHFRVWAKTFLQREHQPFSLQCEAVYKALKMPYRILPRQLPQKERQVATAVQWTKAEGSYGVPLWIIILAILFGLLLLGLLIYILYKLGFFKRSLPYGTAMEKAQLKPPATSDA
# Sequence of UniProt P08648 (P05556 21-798, chain 2 of 2, further chain): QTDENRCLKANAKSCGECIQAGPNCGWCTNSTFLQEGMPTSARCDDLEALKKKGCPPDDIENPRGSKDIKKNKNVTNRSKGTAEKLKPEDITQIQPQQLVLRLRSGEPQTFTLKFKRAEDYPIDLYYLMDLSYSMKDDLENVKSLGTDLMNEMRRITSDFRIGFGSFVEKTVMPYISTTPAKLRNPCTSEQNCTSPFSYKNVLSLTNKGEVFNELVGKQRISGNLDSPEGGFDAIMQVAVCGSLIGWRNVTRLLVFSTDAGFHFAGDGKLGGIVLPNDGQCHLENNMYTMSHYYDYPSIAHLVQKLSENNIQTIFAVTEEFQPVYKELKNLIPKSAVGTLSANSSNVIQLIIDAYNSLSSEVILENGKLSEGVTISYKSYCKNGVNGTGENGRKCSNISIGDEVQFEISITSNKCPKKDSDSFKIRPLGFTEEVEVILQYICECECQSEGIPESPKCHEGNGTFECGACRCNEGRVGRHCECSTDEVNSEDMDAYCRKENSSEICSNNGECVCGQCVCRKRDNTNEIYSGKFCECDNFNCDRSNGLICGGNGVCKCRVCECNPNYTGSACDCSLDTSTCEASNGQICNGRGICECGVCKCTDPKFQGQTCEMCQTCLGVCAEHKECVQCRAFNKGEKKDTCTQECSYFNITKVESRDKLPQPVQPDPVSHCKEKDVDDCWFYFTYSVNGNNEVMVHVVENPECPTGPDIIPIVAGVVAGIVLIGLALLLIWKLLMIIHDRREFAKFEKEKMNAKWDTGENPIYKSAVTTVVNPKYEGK
substance,measurement,setting,value
2.5D-Fc fusion protein,Kd,[1],1.7 nM
same,Kd,[2],1.4 nM
QG^5RGDWA^10P (disulfide) [2.5D],agonist character inferred from βA domain conformational change,Human αVβ3 ectodomain,partial agonists
same,integrin selectivity (in words),integrins αVβ3 and α5β1,αVβ3-specific
same,affinity to αVβ3 (in words),αVβ3 [3],nanomolar affinity
Alexa-647-labeled knottin 2.5D (designed binder),percent of binding to wt-αVβ3,[4],28%
cilengitide: partial agonist targeting αVβ3,pharmacokinetics (in words),[5]; likely related to failure in glioblastoma,unfavorable pharmacokinetics
same,survival of patients (in words),[5]; primary targeting of αVβ3,failed to prolong survival of patients with glioblastoma
same,agonist/antagonist character at αVβ3,αVβ3 [6],partial agonist
same,agonist-like behavior (in words),αVβ3 [7],agonist-like behavior
2.5F-Fc fusion protein,Kd,[8],9.2 nM
same,Kd,[1],5.9 nM
same,Kd,[2],6.9 nM
Alexa-647-labeled knottin 2.5F (designed binder),percent of binding to wt-αVβ3,[4],85%
RP^5RGDNP^10P (disulfide) [2.5F],agonist character inferred from βA domain conformational change,Human αVβ3 ectodomain,partial agonists
same,integrin selectivity (in words),integrins αVβ3 and α5β1,binds both αVβ3 and α5β1
same,affinity to αVβ3 (in words),αVβ3 [3],nanomolar affinity
same,affinity to α5β1 (in words),α5β1,nanomolar affinity
